Columns and labels:
hKV7.2/3 = hKV7.2/3 (Homo sapiens, UniProt O43525+O43526); assay: Two-electrode voltage clamp, hKV7.2/3 in Xenopus oocytes; type: cell-based; conditions: for effect on maximal conductance GMAX (in words) / shift of V50 (in words): 10 µM and 100 µM
Procedure, shortened: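 hKV7.2 and hKV7.3 cRNA (2.5 ng each) were coinjected into Xenopus oocytes, held 2–4 d at 8°C or 16°C, and clamped with two electrodes at rt in HEPES saline, pH 7.4. Holding −80 mV; 2-s steps from −100 to +50 mV in 10-mV increments; tail −30 mV. Boltzmann G(V) fits per oocyte gave ΔV50 and GMAX change. A Hill fit across concentrations gave EC50. Current fold increase was taken per test voltage; mean ± SEM.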

[1] = target: hKV7.2_W236L/hKV7.3_W265L (Homo sapiens, UniProt O43525+O43526, A315T/W236L/W265L); assay: Two-electrode voltage clamp, tryptophan mutant heteromer; type: cell-based; conditions: 3 µM
Procedure, shortened: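 Human KV7 cRNA (2.5–50 ng per oocyte; mutants made by site-directed mutagenesis) was injected into Xenopus oocytes, which were kept 2–4 d at 8°C or 16°C. Two-electrode clamp was run at rt in 88 mM NaCl/1 mM KCl/15 mM HEPES saline, pH 7.4. Holding −80 mV; 2-s steps from −100 to +50 mV; tail −30 mV. Tail-current Boltzmann G(V) fits used a shared slope, giving per-oocyte ΔV50 and GMAX change; mean ± SEM.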

hKV7.1 = hKV7.1 (Homo sapiens, UniProt P51787); conditions: ref Schenzer et al., 2005; cited from earlier work
[2] = 10 µM, analogues compared with ARA-S

Sequence of hKV7.1 (P51787 whole entry): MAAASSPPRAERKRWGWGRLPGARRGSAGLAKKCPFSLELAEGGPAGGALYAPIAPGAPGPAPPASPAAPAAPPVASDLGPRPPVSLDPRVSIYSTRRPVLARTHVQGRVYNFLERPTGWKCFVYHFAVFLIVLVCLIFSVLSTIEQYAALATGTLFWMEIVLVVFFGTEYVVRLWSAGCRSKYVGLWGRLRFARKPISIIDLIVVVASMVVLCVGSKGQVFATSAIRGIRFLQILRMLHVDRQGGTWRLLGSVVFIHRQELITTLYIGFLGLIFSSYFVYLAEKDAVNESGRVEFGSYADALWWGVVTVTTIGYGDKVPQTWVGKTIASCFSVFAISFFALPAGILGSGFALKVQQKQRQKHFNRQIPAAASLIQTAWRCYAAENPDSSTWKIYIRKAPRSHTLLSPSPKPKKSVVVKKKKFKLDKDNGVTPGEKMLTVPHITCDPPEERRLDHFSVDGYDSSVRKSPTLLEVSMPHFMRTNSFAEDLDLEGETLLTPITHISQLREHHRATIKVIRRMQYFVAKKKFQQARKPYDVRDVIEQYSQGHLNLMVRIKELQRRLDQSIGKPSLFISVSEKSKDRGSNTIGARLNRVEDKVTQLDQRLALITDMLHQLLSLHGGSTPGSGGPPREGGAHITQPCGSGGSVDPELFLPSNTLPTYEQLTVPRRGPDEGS

For `CCOC(=O)Nc1ccc(NCc2ccc(F)cc2)cc1N` [retigabine], which “current fold increase at −60 mV” value (hKV7.2/3; 1 µM alone) is on record?
Its value is “three- to fourfold”.

And the “increase in GMAX” value (hKV7.2/3; 1 µM alone)?
Its value is “did not affect”.

And the “shift in V50 (ΔV50)” value (hKV7.2/3; 1 µM alone)?
The value was −8.1 ± 0.7 mV.

And the “ΔV50:MAX (maximal shift in V50)” value (hKV7.2/3; from concentration-response curve)?
The value was −35 mV.

And the “sensitivity (shift in V50)” value [1]?
The value was “insensitive”.

And the “sensitivity of the channel” value (hKV7.1)?
The value was “insensitive”.

Which results are given for `CCCCC/C=C\C/C=C\C/C=C\C/C=C\CCCC(=O)NCCO` [AEA, N-arachidonoylethanolamine]?
effect on maximal conductance GMAX (in words) (hKV7.2/3): no effect; shift of V50 (in words) (hKV7.2/3): no effect

With `CCCCC/C=C\C/C=C\C/C=C\C/C=C\CCCC(=O)OC(CO)CO` [2-AG, 2-arachidonoylglycerol] as the compound, how does the “effect on maximal conductance GMAX (in words)” value (hKV7.2/3) read?
The value was “no effect”.

And the “shift of V50 (in words)” value (hKV7.2/3)?
The value was “no effect”.

Which “effect on GMAX (in words)” value (hKV7.2/3; [2]) does the source give for `CCCCC/C=C\C/C=C\C/C=C\C/C=C\CCCC(=O)N[C@H](CO)C(=O)O` (single isomer, unassigned) [D enantiomer of ARA-S, N-arachidonoyl-D-serine] here?
Its value is “comparable”.

And the “effect on V50 (in words)” value (hKV7.2/3; [2])?
Its value is “comparable”.
